Measurements taken from ChEMBL document CHEMBL4052605, “Lissoclibadin 1, a Polysulfur Aromatic Alkaloid from the Indonesian Ascidian Lissoclinum cf. badium, Induces Caspase-Dependent Apoptosis in Human Colon Cancer Cells and Suppresses Tumor Growth in Nude Mice” (J Nat Prod, 2017).

How the values were obtained:
HCT-15 = test: Antiproliferative activity against human HCT15 cells after 24 hrs by WST-1 assay; format: functional, cell-based; conditions: HCT-15, 24 h
How it was run: (§1)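 WST-1 viability assay. Cells seeded at 5 × 10^3 per well and grown 24 h, then given lissoclibadins at 0.1−40 μM (etoposide 1.0−100 μM) in triplicate for 24 h. WST-1 added and absorbance read 4 h later at 450 nm, background subtracted at 650 nm. Viability expressed as % of control; IC50 taken as 50% inhibition of viability. Three experiments, mean ± SD.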

HeLa S3 = test: Antiproliferative activity against human HeLaS3 cells after 24 hrs by WST-1 assay; format: functional, cell-based; conditions: HeLa S3, 24 h; how it was run: as §1

- IC50 (HCT-15): 13.2 µM
- IC50 (HeLa S3): 16 µM
Compound: COc1c(OC)c2c(c(CCN(C)C)c1SC)Sc1c(OC)c(OC)c(SC)c(CCN(C)C)c1S2 [LISSOCLIBADIN 3]
